Test results as given in paper PMC9798254 (Protein Science : A Publication of the Protein Society, 2023).

Legend:
Experiment in all cases: coupled photometric phosphate release assay
Assay type in all cases: biochemical, synthetic construct
Settings in all cases: 100 mM Tris/HCl pH 7.8, 5 mM MgCl2, 25°C
Anc5 = test system: Anc5
How it was run: (§1)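 Ancestral enzyme expressed in E. coli BW25113 (0.5 mM IPTG, overnight at 20°C). Purified by Ni affinity chromatography and size exclusion in 50 mM Tris/HCl pH 7.5, 400 mM NaCl, 2 mM MgCl2. Phosphate release coupled with 0.5 mM inosine, 0.25 U/ml purine nucleoside phosphorylase and 2.5 U/ml xanthine oxidase, at varied substrate concentrations. Reaction started with enzyme. Km fitted to Michaelis–Menten from initial slopes.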

Anc7 = test system: Anc7
How it was run: as §1

Anc6 = test system: Anc6
How it was run: as §1

Km (Anc5): 698 ± 123 µM
Km (Anc7): 122 ± 31 µM
Km (Anc6): 59 ± 12 µM
SMILES: N[C@H](COP(=O)(O)O)Cc1c[nH]cn1 [HolP]
